From ChEMBL document CHEMBL1146882, “Hepatoprotective activity of Schouwia thebica webb” (2006) come the findings set out here.

Assay [1] concerns Rattus norvegicus. Put plainly: Cholesterol level in Sprague-Dawley rat serum at 100 mg/kg, po. It counts as functional. In outline: (§1)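 Male Sprague–Dawley rats (180-200 g), 5 per group, dosed orally once daily for 5 successive days. Twenty-four hours after the last dose, each rat received a single oral dose of 50% CCl4 in corn oil (2.5 ml/kg). Comparison groups were corn oil alone and CCl4 alone. Two days later, blood was taken from the orbital plexus, and serum was separated by centrifugation at 3000 rpm for 15 min for the assays.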

For assay [2], the system named is Rattus norvegicus. The experiment in a line: Glucose level in Sprague-Dawley rat serum at 100 mg/kg, po. In kind it is functional. In outline:
as §1

The subject of assay [3] is Rattus norvegicus. Put plainly: Triglyceride level in Sprague-Dawley rat serum at 100 mg/kg, po. It counts as functional. Summed up:
as §1

For assay [4], the system named is Rattus norvegicus. The experiment in a line: Aspartate aminotransferase activity in Sprague-Dawley rat serum at 100 mg/kg, po. In kind it is functional. In outline:
as §1

Assay [5] deals with Rattus norvegicus. Put plainly: Gamma-glutamyl transferase activity in Sprague-Dawley rat serum at 100 mg/kg, po. In kind it is functional. In outline:
as §1

In assay [6] the test system is Rattus norvegicus. Put plainly: Total protein level in Sprague-Dawley rat serum at 100 mg/kg, po. It counts as functional. In outline: as §1
For assay [7], the system named is Rattus norvegicus. The experiment in a line: Total bilirubin level in Sprague-Dawley rat serum at 100 mg/kg, po. It counts as functional. In outline: as §1
The test system of assay [8] is Rattus norvegicus. Put plainly: Albumin level in Sprague-Dawley rat serum at 100 mg/kg, po. It counts as functional. In outline:
as §1

Assay [9] has as its system Rattus norvegicus. Put plainly: Alanine aminotransferase activity in Sprague-Dawley rat serum at 100 mg/kg, po. It counts as functional. In outline:
as §1

Assay [10] has as its system Rattus norvegicus. The experiment in a line: Albumin level in Sprague-Dawley rat serum at 25 mg/kg, po. It counts as functional, organism-based. Also noted: dose 25 mg/kg. Summed up:
as §1

The test system of assay [11] is Rattus norvegicus. The experiment in a line: Total protein level in Sprague-Dawley rat serum at 25 mg/kg, po. It counts as functional, organism-based. Details: dose 25 mg/kg. In outline: as §1
Assay [12] has as its system Rattus norvegicus. Put plainly: Alanine aminotransferase activity in Sprague-Dawley rat serum at 25 mg/kg, po. It counts as functional, organism-based. Details: dose 25 mg/kg. In outline:
as §1

The subject of assay [13] is Rattus norvegicus. The experiment in a line: Triglyceride level in Sprague-Dawley rat serum at 25 mg/kg, po. It counts as functional, organism-based. Also noted: dose 25 mg/kg. In outline: as §1
Assay [14] has as its system Rattus norvegicus. The experiment in a line: Total bilirubin level in Sprague-Dawley rat serum at 25 mg/kg, po. Also noted: dose 25 mg/kg. It counts as functional, organism-based. In outline: as §1
For assay [15], the system named is Rattus norvegicus. The experiment in a line: Aspartate aminotransferase activity in Sprague-Dawley rat serum at 25 mg/kg, po. In kind it is functional, organism-based. Also noted: dose 25 mg/kg. In outline: as §1
Assay [16] concerns Rattus norvegicus. Put plainly: Gamma-glutamyl transferase activity in Sprague-Dawley rat serum at 25 mg/kg, po. In kind it is functional, organism-based. Also noted: dose 25 mg/kg. Summed up:
as §1

Assay [17] deals with Rattus norvegicus. The experiment in a line: Cholesterol level in Sprague-Dawley rat serum at 25 mg/kg, po. In kind it is functional, organism-based. Details: dose 25 mg/kg. In outline:
as §1

The subject of assay [18] is Rattus norvegicus. Put plainly: Glucose level in Sprague-Dawley rat serum at 25 mg/kg, po. In kind it is functional, organism-based. Details: dose 25 mg/kg. Summed up:
as §1

On to `COc1cc(-c2cc(=O)c3c(O)cc(O)cc3o2)ccc1O` [CHRYSOERIOL], for which the Activity in the assay on Rattus norvegicus [1] was determined as 88.37 mg/dL; in the assay on Rattus norvegicus [2], 165.36 mg/dL; with Rattus norvegicus [3], 176.21 mg/dL; in the assay on Rattus norvegicus [4] it was 62.65 U/L; with Rattus norvegicus [5], 12.05 U/L; in the assay with Rattus norvegicus [6] it was 5.61 g/dL. Also, the Activity in the assay with Rattus norvegicus [7] turned out to be 0.33 mg/dL; in the assay with Rattus norvegicus [8] it was 3.05 g/dL; in the assay on Rattus norvegicus [9] it was 69.42 U/L.
As to SILYMARIN, the Activity came to 3.1 g/dL in the assay with Rattus norvegicus [10]; 6.1 g/dL in the assay with Rattus norvegicus [11]; 65.2 U/L in the assay on Rattus norvegicus [12]; 171 mg/dL with Rattus norvegicus [13]; 0.38 mg/dL in the assay with Rattus norvegicus [14]; 56.6 U/L in the assay on Rattus norvegicus [15]. Moreover, the Activity in the assay on Rattus norvegicus [16] was determined as 10.5 U/L; in the assay with Rattus norvegicus [17], 80.9 mg/dL; in the assay on Rattus norvegicus [18], 141 mg/dL.
`COc1cc(-c2cc(=O)c3c(O)cc(OC4O[C@H](CO)[C@@H](O)[C@@H]4OC4OC[C@@H](O)[C@H](O)[C@H]4O)cc3o2)ccc1O` (some centres not stated): the Activity in the assay with Rattus norvegicus [1] is 88.34 mg/dL; with Rattus norvegicus [2], 163.36 mg/dL; with Rattus norvegicus [3], 177.22 mg/dL; with Rattus norvegicus [4], 61.64 U/L; in the assay on Rattus norvegicus [5], 12.03 U/L; in the assay with Rattus norvegicus [6], 5.67 g/dL. Besides, the Activity came out at 0.33 mg/dL in the assay on Rattus norvegicus [7], 3.07 g/dL with Rattus norvegicus [8] and 68.43 U/L in the assay with Rattus norvegicus [9].
